# From ChEMBL document CHEMBL5696442, “Discovery of type II inhibitors of TGFβ-activated kinase 1 (TAK1) and mitogen-activated protein kinase kinase kinase kinase 2 (MAP4K2)” (J Med Chem, 2015)
# Active and inactive are the calls of the source. No cut-off for these calls is given here.
# Tests used:
# [1] = target: AP2-associated protein kinase 1 (Homo sapiens) (UniProt Q2M2I8); experiment: Inhibition of AAK1 (unknown origin) at 1 uM by Ambit Kinomescan binding assay relative to control
# [2] = target: Serine/threonine-protein kinase 24 (Homo sapiens) (UniProt Q9Y6E0); experiment: Inhibition of MST3 (unknown origin) at 1 uM by Ambit Kinomescan binding assay relative to control
# [3] = target: Tyrosine-protein kinase Srms (Homo sapiens) (UniProt Q9H3Y6); experiment: Inhibition of SRMS (unknown origin) at 1 uM by Ambit Kinomescan binding assay relative to control
# Sequence of Tyrosine-protein kinase Srms (Homo sapiens) (Q9H3Y6 whole entry, the tested form may be a part): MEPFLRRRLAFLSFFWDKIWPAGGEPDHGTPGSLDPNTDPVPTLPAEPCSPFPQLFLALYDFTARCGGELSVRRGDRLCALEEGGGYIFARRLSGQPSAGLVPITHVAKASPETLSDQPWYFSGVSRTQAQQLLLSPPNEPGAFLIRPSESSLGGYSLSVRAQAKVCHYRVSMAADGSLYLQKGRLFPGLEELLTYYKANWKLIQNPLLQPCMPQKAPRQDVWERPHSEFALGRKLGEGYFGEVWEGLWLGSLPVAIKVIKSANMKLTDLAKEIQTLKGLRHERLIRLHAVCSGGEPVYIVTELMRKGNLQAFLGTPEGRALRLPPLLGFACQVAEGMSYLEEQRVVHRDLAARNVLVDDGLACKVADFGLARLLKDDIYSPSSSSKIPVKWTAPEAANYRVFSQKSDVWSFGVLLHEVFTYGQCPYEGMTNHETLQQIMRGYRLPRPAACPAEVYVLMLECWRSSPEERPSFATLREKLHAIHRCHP
# [4] = target: Non-receptor tyrosine-protein kinase TYK2 (Homo sapiens) (UniProt P29597); experiment: Inhibition of TYK2 JH2 pseudokinase domain (unknown origin) at 1 uM by Ambit Kinomescan binding assay relative to control
# Sequence of Non-receptor tyrosine-protein kinase TYK2 (Homo sapiens) (P29597 whole entry, the tested form may be a part): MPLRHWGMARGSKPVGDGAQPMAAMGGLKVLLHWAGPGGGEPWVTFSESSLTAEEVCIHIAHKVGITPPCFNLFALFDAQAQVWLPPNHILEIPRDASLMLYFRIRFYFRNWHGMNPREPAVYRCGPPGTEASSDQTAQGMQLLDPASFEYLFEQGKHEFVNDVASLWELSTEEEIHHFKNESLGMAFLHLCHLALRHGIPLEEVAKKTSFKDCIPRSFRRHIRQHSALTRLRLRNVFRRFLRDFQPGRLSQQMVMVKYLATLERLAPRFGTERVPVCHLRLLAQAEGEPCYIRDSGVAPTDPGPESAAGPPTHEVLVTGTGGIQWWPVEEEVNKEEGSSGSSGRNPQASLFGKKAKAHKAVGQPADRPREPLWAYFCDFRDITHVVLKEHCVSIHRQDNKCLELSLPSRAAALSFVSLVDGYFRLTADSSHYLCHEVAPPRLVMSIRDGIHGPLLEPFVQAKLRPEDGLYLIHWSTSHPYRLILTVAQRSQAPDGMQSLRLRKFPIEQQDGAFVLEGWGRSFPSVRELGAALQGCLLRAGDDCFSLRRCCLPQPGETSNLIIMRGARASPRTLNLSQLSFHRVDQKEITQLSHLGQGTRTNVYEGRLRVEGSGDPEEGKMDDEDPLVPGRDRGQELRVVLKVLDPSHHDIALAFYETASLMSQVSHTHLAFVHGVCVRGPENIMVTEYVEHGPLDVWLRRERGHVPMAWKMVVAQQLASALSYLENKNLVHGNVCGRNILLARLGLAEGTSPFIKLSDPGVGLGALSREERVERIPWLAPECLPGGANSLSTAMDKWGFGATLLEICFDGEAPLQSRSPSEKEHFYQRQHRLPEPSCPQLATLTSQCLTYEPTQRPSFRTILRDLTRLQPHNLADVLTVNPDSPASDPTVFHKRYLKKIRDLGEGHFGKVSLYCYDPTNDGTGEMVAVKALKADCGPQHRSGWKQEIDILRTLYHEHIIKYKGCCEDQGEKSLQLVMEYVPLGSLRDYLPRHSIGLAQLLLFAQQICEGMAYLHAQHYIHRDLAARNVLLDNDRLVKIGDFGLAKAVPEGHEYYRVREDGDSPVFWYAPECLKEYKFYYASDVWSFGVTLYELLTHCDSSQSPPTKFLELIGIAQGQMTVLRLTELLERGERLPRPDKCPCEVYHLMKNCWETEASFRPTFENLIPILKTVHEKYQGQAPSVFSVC
# [5] = target: Diacylglycerol kinase alpha (Homo sapiens) (UniProt P23743); experiment: Inhibition of DGKA ATP labeling site harbouring in human A-375 cells at 5 uM by KiNativ Profiling analysis relative to control; assay type: cell-based
# [6] = target: Ribosomal protein S6 kinase alpha-3 (Homo sapiens) (UniProt P51812); experiment: Inhibition of RSK2 domain1 Lys2 labeling site harbouring DLKPENILLDEEGHIKLTDFGLSK in human A-375 cells at 5 uM by KiNativ Profiling analysis relative to control; assay type: cell-based
# Method in brief: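 Live A375 melanoma cells treated with compound at 5 or 0.5 μM, then lysed. Lysate kinases were labeled with a lysine-reactive ATP or ADP-biotin probe. Inhibition was read as protection of labeling sites from the probe.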
# [7] = target: Phosphatidylinositol 4-kinase alpha (Homo sapiens) (UniProt P42356); experiment: Inhibition of PI4KA ATP labeling site in human A-375 cells at 0.5 uM by KiNativ Profiling analysis relative to control; assay type: cell-based
# [8] = system: Fibroblast growth factor receptor 3 (Homo sapiens), P22607 [G697C]; experiment: Inhibition of FGFR3 G697C mutant (unknown origin) at 1 uM by Ambit Kinomescan binding assay relative to control; values are per cent of control
# Sequence of Fibroblast growth factor receptor 3 (Homo sapiens), P22607 [G697C] (P22607 whole entry G697C): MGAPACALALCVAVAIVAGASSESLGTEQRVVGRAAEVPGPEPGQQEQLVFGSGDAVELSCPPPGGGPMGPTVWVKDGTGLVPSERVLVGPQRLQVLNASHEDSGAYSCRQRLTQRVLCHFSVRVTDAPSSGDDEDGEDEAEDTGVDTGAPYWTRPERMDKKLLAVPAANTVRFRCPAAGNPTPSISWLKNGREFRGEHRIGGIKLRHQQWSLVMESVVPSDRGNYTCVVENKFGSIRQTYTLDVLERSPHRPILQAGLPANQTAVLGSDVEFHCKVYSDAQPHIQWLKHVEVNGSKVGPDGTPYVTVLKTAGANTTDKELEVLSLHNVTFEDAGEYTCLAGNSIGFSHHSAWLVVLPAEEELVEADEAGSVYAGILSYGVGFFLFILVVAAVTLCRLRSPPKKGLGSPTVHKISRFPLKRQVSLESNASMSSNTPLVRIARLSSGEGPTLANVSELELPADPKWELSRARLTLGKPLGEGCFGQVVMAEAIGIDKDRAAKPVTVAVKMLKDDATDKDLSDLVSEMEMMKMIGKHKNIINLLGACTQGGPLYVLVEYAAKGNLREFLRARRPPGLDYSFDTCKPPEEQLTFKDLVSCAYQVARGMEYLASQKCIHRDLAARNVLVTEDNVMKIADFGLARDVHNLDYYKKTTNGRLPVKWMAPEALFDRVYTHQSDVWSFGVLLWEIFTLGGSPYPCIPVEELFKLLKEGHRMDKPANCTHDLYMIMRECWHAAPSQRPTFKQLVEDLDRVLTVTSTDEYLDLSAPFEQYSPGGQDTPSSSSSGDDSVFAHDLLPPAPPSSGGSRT
# [9] = target: Mitogen-activated protein kinase kinase kinase 20 (Homo sapiens, UniProt Q9NYL2); experiment: Inhibition of ZAK Lys1 labeling site in human A-375 cells at 0.5 uM by KiNativ Profiling analysis relative to control; assay type: cell-based
# Sequence of Mitogen-activated protein kinase kinase kinase 20 (Q9NYL2 2-800 limits assumed): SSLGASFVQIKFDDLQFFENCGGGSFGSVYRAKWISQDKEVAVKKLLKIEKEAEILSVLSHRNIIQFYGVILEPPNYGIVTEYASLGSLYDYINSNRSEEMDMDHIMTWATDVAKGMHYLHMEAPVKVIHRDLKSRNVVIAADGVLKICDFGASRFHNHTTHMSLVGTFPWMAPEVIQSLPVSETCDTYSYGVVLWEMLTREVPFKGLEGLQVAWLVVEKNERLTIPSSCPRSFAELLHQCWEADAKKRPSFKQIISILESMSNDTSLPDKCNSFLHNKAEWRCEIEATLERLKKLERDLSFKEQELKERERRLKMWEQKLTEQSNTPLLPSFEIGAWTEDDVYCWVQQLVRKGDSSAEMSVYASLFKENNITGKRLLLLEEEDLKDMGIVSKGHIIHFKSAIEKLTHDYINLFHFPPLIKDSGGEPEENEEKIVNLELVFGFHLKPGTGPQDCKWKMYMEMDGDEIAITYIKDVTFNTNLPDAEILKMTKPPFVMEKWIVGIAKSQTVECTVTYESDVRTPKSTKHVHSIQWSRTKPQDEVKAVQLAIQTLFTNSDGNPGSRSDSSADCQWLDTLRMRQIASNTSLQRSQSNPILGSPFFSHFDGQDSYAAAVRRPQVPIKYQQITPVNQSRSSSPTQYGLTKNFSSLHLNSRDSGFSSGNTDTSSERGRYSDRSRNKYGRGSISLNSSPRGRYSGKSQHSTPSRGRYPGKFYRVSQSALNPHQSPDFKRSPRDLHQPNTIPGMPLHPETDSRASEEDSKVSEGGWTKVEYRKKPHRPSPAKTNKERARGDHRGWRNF
# [10] = target: Death-associated protein kinase 2 (Homo sapiens) (UniProt Q9UIK4); experiment: Inhibition of DAPK2 (unknown origin) at 10 uM by Ambit Kinomescan binding assay
# Sequence of Death-associated protein kinase 2 (Homo sapiens) (Q9UIK4 whole entry, looked up): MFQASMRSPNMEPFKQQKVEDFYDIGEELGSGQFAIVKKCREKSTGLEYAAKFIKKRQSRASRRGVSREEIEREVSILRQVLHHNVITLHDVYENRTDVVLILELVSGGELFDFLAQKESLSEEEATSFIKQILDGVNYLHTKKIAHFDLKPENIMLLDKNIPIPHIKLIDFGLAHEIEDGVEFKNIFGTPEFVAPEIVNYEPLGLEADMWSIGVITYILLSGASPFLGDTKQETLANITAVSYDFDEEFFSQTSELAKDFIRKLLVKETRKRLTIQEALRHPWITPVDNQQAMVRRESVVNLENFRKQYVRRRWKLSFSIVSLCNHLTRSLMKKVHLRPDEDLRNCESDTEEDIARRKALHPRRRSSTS
# [11] = target: Tyrosine-protein kinase Fgr (Homo sapiens) (UniProt P09769); experiment: Inhibition of FGR (unknown origin) at 10 uM by Ambit Kinomescan binding assay relative to control
# [12] = target: 3-phosphoinositide-dependent protein kinase 1 (Homo sapiens) (UniProt O15530); experiment: Inhibition of PDPK1 (unknown origin) at 10 uM by Ambit Kinomescan binding assay
# [13] = target: Phosphatidylinositol 4-phosphate 3-kinase C2 domain-containing subunit beta (Homo sapiens) (UniProt O00750); experiment: Inhibition of PIK3C2B (unknown origin) at 10 uM by Ambit Kinomescan binding assay
# [14] = target: Misshapen-like kinase 1 (Homo sapiens) (UniProt Q8N4C8); experiment: Inhibition of ZC3/MINK K2 labeling site in human Huh-7 cells at 10 uM by KiNativ Profiling analysis relative to control; assay type: cell-based
# [15] = target: Phosphatidylinositol 4,5-bisphosphate 3-kinase catalytic subunit beta isoform (Homo sapiens) (UniProt P42338); experiment: Inhibition of PIK3CB ATP labeling site in human Huh-7 cells at 1 uM by KiNativ Profiling analysis relative to control; assay type: cell-based
# [16] = target: Interferon-induced, double-stranded RNA-activated protein kinase (Homo sapiens) (UniProt P19525); experiment: Inhibition of PKR ACT labeling site in human Huh-7 cells at 1 uM by KiNativ Profiling analysis relative to control; assay type: cell-based
# Sequence of Interferon-induced, double-stranded RNA-activated protein kinase (Homo sapiens) (P19525 whole entry): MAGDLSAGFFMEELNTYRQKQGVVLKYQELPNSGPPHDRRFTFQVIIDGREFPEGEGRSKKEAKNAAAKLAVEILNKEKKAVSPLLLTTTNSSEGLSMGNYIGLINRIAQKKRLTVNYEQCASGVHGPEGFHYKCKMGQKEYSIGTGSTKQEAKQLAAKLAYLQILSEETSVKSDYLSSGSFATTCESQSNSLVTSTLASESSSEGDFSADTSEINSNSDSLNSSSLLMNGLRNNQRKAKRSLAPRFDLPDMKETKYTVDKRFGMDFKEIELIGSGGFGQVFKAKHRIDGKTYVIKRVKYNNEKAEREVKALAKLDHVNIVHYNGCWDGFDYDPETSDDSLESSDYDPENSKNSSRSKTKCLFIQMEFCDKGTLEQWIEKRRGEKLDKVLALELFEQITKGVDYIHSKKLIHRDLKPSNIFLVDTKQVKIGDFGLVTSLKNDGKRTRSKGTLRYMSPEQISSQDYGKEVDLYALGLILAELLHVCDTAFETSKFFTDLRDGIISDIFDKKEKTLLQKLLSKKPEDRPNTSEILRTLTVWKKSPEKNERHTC
# [17] = target: T1, Mitogen-activated protein kinase 12 (Homo sapiens) (UniProt P53778); experiment: Inhibition of p38gamma (unknown origin) at 10 uM by Ambit Kinomescan binding assay relative to control; values are per cent of control
# T1 sequence (whole entry): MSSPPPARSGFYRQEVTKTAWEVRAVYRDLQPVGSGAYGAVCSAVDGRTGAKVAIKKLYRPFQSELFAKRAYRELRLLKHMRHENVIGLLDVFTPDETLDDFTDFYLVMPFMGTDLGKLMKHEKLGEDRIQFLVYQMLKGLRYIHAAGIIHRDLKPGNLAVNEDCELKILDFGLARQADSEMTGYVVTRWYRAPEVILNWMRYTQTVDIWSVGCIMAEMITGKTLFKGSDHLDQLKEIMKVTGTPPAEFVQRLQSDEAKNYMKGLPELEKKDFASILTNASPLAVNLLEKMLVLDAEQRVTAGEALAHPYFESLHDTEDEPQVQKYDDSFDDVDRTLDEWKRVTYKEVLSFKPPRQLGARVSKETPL
# [18] = target: Cyclin-dependent kinase 10 (Homo sapiens) (UniProt Q15131); experiment: Inhibition of CDK10 Lys2 labeling site in human Huh-7 cell lysate at 1 uM by KiNativ Profiling analysis relative to control; assay type: subcellular
# Sequence of Cyclin-dependent kinase 10 (Homo sapiens) (Q15131 whole entry): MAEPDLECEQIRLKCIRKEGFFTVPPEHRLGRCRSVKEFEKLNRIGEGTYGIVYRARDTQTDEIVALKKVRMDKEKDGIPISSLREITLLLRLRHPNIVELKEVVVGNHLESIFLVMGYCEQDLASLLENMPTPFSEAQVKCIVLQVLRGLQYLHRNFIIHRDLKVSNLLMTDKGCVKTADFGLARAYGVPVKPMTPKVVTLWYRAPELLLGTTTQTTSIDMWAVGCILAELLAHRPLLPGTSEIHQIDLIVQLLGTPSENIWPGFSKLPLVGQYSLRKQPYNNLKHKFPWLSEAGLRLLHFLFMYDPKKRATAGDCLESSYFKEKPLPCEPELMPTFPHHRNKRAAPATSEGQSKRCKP
# [19] = target: Microtubule-associated serine/threonine-protein kinase 3 (Homo sapiens) (UniProt O60307); experiment: Inhibition of MAST3 Lys2 labeling site in human Huh-7 cell lysate at 1 uM by KiNativ Profiling analysis relative to control; assay type: subcellular
# [20] = target: T2, Phosphorylase b kinase gamma catalytic chain, liver/testis isoform (Homo sapiens) (UniProt P15735); experiment: Inhibition of PHKg2 Lys1 labeling site in human Huh-7 cell lysate at 1 uM by KiNativ Profiling analysis relative to control; assay type: subcellular
# T2 sequence (whole entry): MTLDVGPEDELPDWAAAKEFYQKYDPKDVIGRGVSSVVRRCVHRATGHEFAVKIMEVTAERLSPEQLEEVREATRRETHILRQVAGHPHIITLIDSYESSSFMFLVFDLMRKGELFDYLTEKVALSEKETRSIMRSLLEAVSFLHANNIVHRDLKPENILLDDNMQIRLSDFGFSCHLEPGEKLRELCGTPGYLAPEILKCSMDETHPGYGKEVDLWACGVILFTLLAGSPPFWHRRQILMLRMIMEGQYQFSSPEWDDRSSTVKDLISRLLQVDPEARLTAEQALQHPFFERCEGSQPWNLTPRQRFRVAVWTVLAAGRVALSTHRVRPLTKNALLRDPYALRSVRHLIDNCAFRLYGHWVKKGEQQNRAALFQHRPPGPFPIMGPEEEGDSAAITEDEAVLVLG
# [21] = target: Cyclin-dependent kinase 7 (Homo sapiens) (UniProt P50613); experiment: Inhibition of CDK7 Lys2 labeling site in human Huh-7 cells at 1 uM by KiNativ Profiling analysis relative to control; assay type: cell-based
# Sequence of Cyclin-dependent kinase 7 (Homo sapiens) (P50613 whole entry): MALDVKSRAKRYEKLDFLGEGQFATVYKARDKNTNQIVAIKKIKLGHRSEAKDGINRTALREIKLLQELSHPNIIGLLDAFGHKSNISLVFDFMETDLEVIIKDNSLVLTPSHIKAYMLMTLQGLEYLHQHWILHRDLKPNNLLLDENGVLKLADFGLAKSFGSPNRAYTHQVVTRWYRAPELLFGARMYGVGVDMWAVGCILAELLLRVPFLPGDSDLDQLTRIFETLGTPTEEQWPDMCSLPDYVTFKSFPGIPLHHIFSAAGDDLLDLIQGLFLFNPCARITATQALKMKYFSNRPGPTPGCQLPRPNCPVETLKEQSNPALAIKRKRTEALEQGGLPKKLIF
# [22] = target: Serine/threonine-protein kinase Nek7 (Homo sapiens) (UniProt Q8TDX7); experiment: Inhibition of NEK7 Lys1 labeling site in human Huh-7 cells at 1 uM by KiNativ Profiling analysis relative to control; assay type: cell-based
structure (smiles),measurement,setting,value
CCN1CCN(Cc2ccc(NC(=O)c3ccc(C)c(/C=C/c4cnc5[nH]ccc5c4OC)c3)cc2C(F)(F)F)CC1,inhibition,[1],67%
same,inhibition,[2],75%
same,inhibition,[3],34%
same,inhibition,[4],47%
same,inhibition,[5],-1.8%
same,inhibition,[6],-4.9%
same,inhibition,[7],-8%
same,residual activity,[8],23%
CCN1CCN(Cc2ccc(NC(=O)c3ccc(C)c(Oc4ccnc5[nH]ccc45)c3)cc2C(F)(F)F)CC1,inhibition,[9],93%
same,inhibition,[10],inactive
same,inhibition,[11],1.2%
same,inhibition,[12],inactive
same,inhibition,[13],inactive
same,inhibition,[14],72.6%
same,inhibition,[15],inactive
same,inhibition,[16],48.5%
same,percent of control,[17],0%
CNc1cc(Oc2cc(C(=O)Nc3cc(N4CCN(C)CC4)cc(C(F)(F)F)c3)ccc2C)ncn1,inhibition,[18],2.7%
same,inhibition,[19],-0.3%
same,inhibition,[20],0.2%
same,inhibition,[21],2.6%
same,inhibition,[22],7.6%
